Measurements from ChEMBL document CHEMBL3286386, “One-pot synthesis of vinca alkaloids-phomopsin hybrids” (J Med Chem, 2014).

How the values were obtained:
[1] = Inhibition of sheep brain tubulin assembly by UV-spectrophotometry; design: species or system Ovis aries
Method in brief: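 Microtubule assembly run at 3 mg/mL tubulin; IC50 defined as the concentration inhibiting the rate of assembly by 50%.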

[2] = tested on: HCT-116; assay: Antiproliferative activity against human HCT116 cells after 72 hrs; type: functional, cell-based; settings: HCT-116, 72 h
Method in brief: (§1)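 Cells exposed to compound for 72 h; IC50 taken as the concentration giving 50% inhibition of cell proliferation.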

[3] = Antiproliferative activity against human U87 cells after 72 hrs; type: functional, cell-based, U-87MG ATCC; settings: U-87 MG; method in brief: as §1
[4] = tested on: K562; assay: Antiproliferative activity against human K562 cells after 72 hrs; type: functional, cell-based; settings: K562, 72 h; method in brief: as §1
[5] = tested on: MCF7; assay: Antiproliferative activity against human MCF7 cells after 72 hrs; type: functional, cell-based; settings: MCF7, 72 h; method in brief: as §1

| SMILES | IC50 [1] [nM] | IC50 [2] [nM] | IC50 [3] [nM] | IC50 [4] [nM] | IC50 [5] [nM] |
| --- | --- | --- | --- | --- | --- |
| CCC1=C[C@@H]2CN(C1)C[C@H](CN1CCC[C@H]1C(=O)OC)Cc1c([nH]c3ccccc13)[C@@](C(=O)OC)(c1cc3c(cc1OC)N(C)[C@H]1[C@@](O)(C(=O)OC)[C@H](OC(C)=O)[C@]4(CC)C=CCN5CC[C@]31[C@@H]54)C2 | 1000 | 700 | 25 | 120 | 230 |
| CCC1=C[C@@H]2CN(C1)C[C@H](CN1CCC[C@H]1C(=O)N[C@H](C(=O)OC)[C@@H](C)CC)Cc1c([nH]c3ccccc13)[C@@](C(=O)OC)(c1cc3c(cc1OC)N(C)[C@H]1[C@@](O)(C(=O)OC)[C@H](OC(C)=O)[C@]4(CC)C=CCN5CC[C@]31[C@@H]54)C2 | 2700 | 1000 | 400 | 250 | 800 |
| CC[C@H](C)[C@H](NC(=O)[C@@H]1CCCN1C(=O)[C@H]1NC(=O)[C@H](C(C)C)NC(=O)[C@@H](NC)[C@@H](O)c2cc(Cl)c(O)c(c2)O[C@]1(C)CC)C(=O)NC(CC(=O)O)C(=O)O (mixture of isomers) | 400 | – | – | – | – |
| C=C(C)[C@@H]1NC(=O)[C@@H](NC)[C@@H](O)c2cc(Cl)c(O)c(c2)O[C@](C)(CC)[C@@H](C(=O)N2CC=C[C@H]2C(=O)N/C(C(=O)N/C(=C/C(=O)O)C(=O)O)=C(\C)CC)NC1=O [PHOMOPSIN A] | 560 | – | – | – | – |
| CC[C@]1(O)C[C@@H]2CN(CCc3c([nH]c4ccccc34)[C@@](C(=O)OC)(c3cc4c(cc3OC)N(C)[C@H]3[C@@](O)(C(=O)OC)[C@H](OC(C)=O)[C@]5(CC)C=CCN6CC[C@]43[C@@H]65)C2)C1 [VINBLASTINE] | 2100 | – | 1 | 2.7 | 0.7 |
| CCC1=C[C@@H]2CN(C1)Cc1c([nH]c3ccccc13)[C@@](C(=O)OC)(c1cc3c(cc1OC)N(C)[C@H]1[C@@](O)(C(=O)OC)[C@H](OC(C)=O)[C@]4(CC)C=CCN5CC[C@]31[C@@H]54)C2 [VINORELBINE] | 600 | – | 2 | 3.5 | 4 |
